Diaph inh CS – inhibits diaphorase or chemically oxidizes, flagging diaphorase assay artifacts. diaphorase resazurin-to-resorufin fluorescence, NADH, 16 min; bacterial (C. kluyveri) enzyme, not human. inhibition, % at 20 µM. 190,000 compounds, 0.69% hits;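 active = primary screen inhibition at 20 µM above a set limit, cut at about 50% in these data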
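Assay system – diaphorase enzyme from Clostridium kluyveri · Amount – diaphorase 0.14 U/mL (working solution) · Times – reaction incubation of 16 min at room temperature · Controls – No-NADH positive control and DMSO neutral control · Signal – resorufin fluorescence 544/590 nm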
ROMK mod – human ROMK K+ channel modulation, primary screen | Tet-inducible ROMK, thallium flux fluorescence; actives lie on both sides | B-score at 10 µM | 130,000 compounds, 2% hits;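 active = signal ratio slope over the read window, or its plate-corrected B-score, at least 3 SD from the plate mean, either direction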;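 note: B-score of the F/F0 ratio slope over 7 to 12 s after thallium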
Target sequence (P48048 whole entry, looked up): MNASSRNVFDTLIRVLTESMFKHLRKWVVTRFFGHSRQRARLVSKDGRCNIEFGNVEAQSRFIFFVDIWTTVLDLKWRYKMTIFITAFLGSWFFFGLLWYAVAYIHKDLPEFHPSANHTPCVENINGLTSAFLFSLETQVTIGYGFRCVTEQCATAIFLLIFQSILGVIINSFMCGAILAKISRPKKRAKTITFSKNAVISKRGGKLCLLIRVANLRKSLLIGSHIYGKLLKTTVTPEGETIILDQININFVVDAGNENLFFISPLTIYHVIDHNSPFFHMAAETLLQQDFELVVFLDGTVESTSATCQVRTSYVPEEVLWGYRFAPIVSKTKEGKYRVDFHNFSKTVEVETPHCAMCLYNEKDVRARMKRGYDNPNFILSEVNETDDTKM
WT yeast gro inh – growth inhibition of WT yeast, mitochondrial fusion screen. inhibition, % at 10 µM. mitochondrial fusion phenotypic screen, WT strain. AID 1362. 190,000 compounds, 2.1% hits; in the data active = inhibition above about 58%; tested in S. cerevisiae
L major viab – Leishmania major promastigote growth inhibition; Leishmania major promastigotes, resazurin fluorescence viability; inhibition, % at 10 µM; 200,000 compounds, 9% hits; in the data active = inhibition above about 50%;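 note: promastigotes grown with compound for 44 hours at 28 °C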
KCC2 mod – modulates chloride dependent transport by human KCC2; KCC2 cells, thallium flux FluoZin-2 fluorescence; 190,000 compounds, 2.2% hits; B-score of Tl+ flux slope (higher = more flux/activation; lower = inhibition) at 10 µM; Q9H2X9;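 active = thallium flux slope and its plate-corrected score both differing from the plate sample mean at a set confidence after two filtering rounds, in either direction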;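 note: slope of fluorescence scaled to starting intensity during 10 to 20 s after thallium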
Diaphorase act – activates diaphorase or chemically reduces, flagging diaphorase assay artifacts | activation factor at 20 µM | Diaphorase/resazurin coupled assay, resorufin fluorescence, 16 min; hits give high values; 1 = vehicle wells, 0 = NADH-free wells | 190,000 compounds, 0.005% hits;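 active = diaphorase activity raised at least twofold by the compound at 20 µM; inactive = activation factor below 2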
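Material: purified diaphorase enzyme from Clostridium kluyveri; Also added: 0.114 mM NADH and 0.1 mM resazurin, final amounts; Doses: single compound dose of 20 µM, 1% DMSO final; Times: 16 min enzyme reaction, ambient temperature; Detection: resorufin fluorescence, excitation 544 nm, emission 590 nm; Measure: increased resorufin signal from activators or reducing compounds.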
A number is an active result; . = inactive; / = no result shown. Rows were chosen to be rich in hits. Some 12% of all compounds tested hit in one or more screens of this group.

SMILES	Diaph inh CS	ROMK mod	WT yeast gro inh	L major viab	KCC2 mod	Diaphorase act
CCc1ccccc1NC(=S)N(Cc1cccc(C)c1)c1cccnc1	.	.	.	.	.	.
S=C(Nc1ccccc1)Nc1ccc(Cl)cc1Cl	.	/	.	.	.	.
C=C(C)C1CC=C(C)/C(=N/Nc2ccccc2[N+](=O)[O-])C1 (stereo not given)	.	.	.	.	.	.
CCN1CCN(S(=O)(=O)c2cc(OC)c(Cl)cc2OC)CC1	.	.	.	.	/	.
COC(=O)C1=NNC2(C)C(=O)N(c3ccc(C)cc3)C(=O)C12 (stereo not given)	/	/	/	/	.	/
CCN(CC)S(=O)(=O)c1ccc(/C=C/C(=O)Nc2ccc(F)cc2F)cc1	.	/	.	56	.	.
Cc1nc2ccccn2c1C(=O)N/N=C/c1ccc([N+](=O)[O-])cc1	/	.	/	/	.	/
NNC(=O)c1nnn(-c2nonc2N)c1-c1cccs1	.	/	.	.	.	.
Cc1nn(-c2ccccc2)c(C)c1/C=N/NC(=O)c1cc(-c2ccc(Br)s2)[nH]n1	.	/	.	55.7	/	.
COC(=O)C1C(c2ccc(OC)c(OC)c2)NC(c2ccc(OC)c(OC)c2)C(C(=O)OC)S1(=O)=O (stereo not given)	.	.	.	.	/	.
O=C(CNC(=O)c1ccccc1)N/N=C/c1ccc([N+](=O)[O-])o1	.	/	.	99.3	.	.
Cc1nc(C(=O)N2CCc3c([nH]c4ccccc34)C2c2cc(F)ccc2F)cs1 (stereo not given)	.	.	75	54	.	.
S=C(NCCc1ccccc1)N/N=C/c1ccc(Cl)cc1	/	.	/	/	.	/
CCOc1ccccc1OCCC(=O)OCC(=O)c1ccc[nH]1	.	.	.	.	.	.
CCCC12CN3CCN(CC(C3)/C1=N\NC(=O)c1ccc(C(C)(C)C)cc1)C2	.	.	98	.	.	.
COc1cc(Br)cc(/C=N/NC(=O)Cc2ccc(C(F)(F)F)cc2[N+](=O)[O-])c1O	.	/	.	72.5	.	.
COc1cccc(/C=N/NC(=O)C(=O)NCc2cccnc2)c1O	.	.	.	98.3	.	.
Cc1onc(-c2ccccc2)c1C(=O)N/N=C/c1cn(C)c2ccccc12	.	.	.	.	.	.
Cc1ccc(-n2nc(CN3CCOCC3)c(-c3ccccc3)c2N)cc1Cl	.	/	.	.	.	.
COc1ccc(-c2nnc(NC(=O)c3ccc(F)cc3)o2)cc1	.	/	.	98	/	.
O=C1NC2(CCN(Cc3ccccc3)CC2)Oc2ccccc21	.	.	.	.	.	.
CN1CCS/C1=C/C=C1/SC(=S)N(Cc2ccccc2)C1=O	.	.	.	.	.	.
COc1ccc(NC(C)=O)cc1S(=O)(=O)Nc1ccc2c(c1)OCCO2	.	.	.	.	.	.
Cc1ccc(NC(=O)c2sc3nc(CCl)[nH]c(=O)c3c2C)c(C)c1	.	.	.	88.6	.	.
Cc1cccc(NC(=S)N(CCCN2CCOCC2)C(C)c2cc3ccccc3o2)c1 (stereo not given)	.	.	.	81.1	.	.
Cc1ccc(NS(=O)(=O)c2ccc(OCC(=O)N3CCOCC3)cc2)cc1	.	/	.	.	.	.
Cc1cc(C)c(O)c(-c2cc(C(=O)NCc3ccccc3)[nH]n2)c1	.	.	.	52.0	.	.
COc1ccc(NC(=O)c2cc(C)nc3ccccc23)cc1S(=O)(=O)Nc1ccccc1Cl	.	.	.	.	.	.
CCOC(=O)C1=C(C)N(CC(C)C)C(=O)C1	.	.	.	.	.	.
COCCCNC(=S)NC1CC2CCCC(C1)N2Cc1ccco1 (stereo not given)	.	/	99.1	.	/	.

Screens deposited in PubChem BioAssay by several laboratories.
